# From PubChem
# The full list was thinned out, with hits kept by preference.
# CHOP inhibitor – inhibitors of CHOP induction in ER stress response; AID 2732; CHO-K1 CHOP-promoter luciferase, tunicamycin-induced, 15-18 h; actives 3.8% (n = 220,000); inhibition, % at 10 µM;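 active = compounds that reduced the stress-induced luciferase reporter signal by more than about 70% of percent inhibition, limit read from the data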;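 also: 0% = tunicamycin plus vehicle and 100% = wells without tunicamycin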
# CHOP UPR activ – activators of apoptotic arm of unfolded protein response (CHOP); CHO-CHOP luciferase reporter, UPR activation, luminescence; percent of tunicamycin response over DMSO baseline; activation, % at 10 µM; actives 0.34% (n = 330,000); AID 449763;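 active = at 10 µM dose, activation of 40% or more, normalized to positive control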;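 also: 100% = tunicamycin at 10 µg/mL and 0% = DMSO alone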
#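 System: CHO-CHOP luciferase reporter cell line | Buffer or medium: F12 medium containing 10% fetal bovine serum | Doses: One dose, 10 µM in 0.5% DMSO | Times: 6 h compound exposure at 37 °C after overnight seeding | Signal: Luciferase luminescence | Read-out: % activation vs tunicamycin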
# XBP1 UPR activ – adaptive UPR (XBP1) activation | CHO-XBP1 luciferase reporter, IRE1-XBP1 UPR activation, luminescence; percent of tunicamycin response, DMSO as zero | activation, % at 20 µM | actives 0.33% (n = 330,000) | AID 463104;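 active = versus positive control, 20 µM dose yields 30% or more activation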;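 also: 100% = tunicamycin at 10 µg/mL and 0% = DMSO only wells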
#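 Material: CHO cell line with stable XBP1 luciferase reporter; buffer or medium: F12 medium containing 10% fetal bovine serum; compound: single point, 20 µM final compound, 1% DMSO; incubation: 6 h treatment, 37 °C; measured by: glow luminescence from Steady-Glo reagent; evaluation: activation, % of tunicamycin; control set: tunicamycin high, DMSO low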
# CTSL1 counter – cathepsin L1 inhibition, PFM18AAP counter-screen | actives 0.49% (n = 300,000) | recombinant F. hepatica cathepsin L1, Z-Leu-Arg-MCA fluorescence | inhibition, % at 5.96 µM;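 active = inhibition above the mean of all tested compounds plus 3 SD, set per screening campaign, cut at about 17% in these data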;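 also: 0% = plate median of test compound wells and 100% = 1 µM Z-Phe-Ala-diazomethylketone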
# UCH37 inh – inhibitors of human deubiquitinating enzyme UCH37. Q9Y5K5. purified proteasome/UCH37, Ub-AMC cleavage fluorescence. inhibition, % (no concentration beside the values). actives 0.33% (n = 330,000). AID 588478;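 active = mean inhibition over replicate wells above about 20%, limit read from the data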;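 also: 0% = compound-free wells with enzyme and 100% = wells lacking proteasome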
# Target sequence (Q9Y5K5 whole entry, looked up): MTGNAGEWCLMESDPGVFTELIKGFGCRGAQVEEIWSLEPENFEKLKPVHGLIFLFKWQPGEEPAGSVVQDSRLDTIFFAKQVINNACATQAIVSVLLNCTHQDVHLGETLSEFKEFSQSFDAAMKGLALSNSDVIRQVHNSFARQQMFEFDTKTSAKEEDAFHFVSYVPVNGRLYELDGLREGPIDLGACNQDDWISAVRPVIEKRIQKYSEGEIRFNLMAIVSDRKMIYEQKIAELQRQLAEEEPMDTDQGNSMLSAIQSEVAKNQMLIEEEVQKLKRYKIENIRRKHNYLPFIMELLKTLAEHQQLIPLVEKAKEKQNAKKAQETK
#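 system = Proteasome-associated human UCH37 deubiquitinase | amount = 0.15 nM proteasome as dispensed | medium = pH 7.4 Tris-HCl (50 mM) with ovalbumin, ATP-MgCl2, DTT | incubation = 30 min preincubation with enzyme, 25 min cleavage at room temperature | detection = AMC fluorescence 355/460 nm | read-out basis = percent inhibition | controls = no-proteasome and no-compound wells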
# * hit, by the source's call; · = no result given.
SMILES,CHOP inhibitor,CHOP UPR activ,XBP1 UPR activ,CTSL1 counter,UCH37 inh
COc1cnc(-c2ccccc2)nc1Oc1ccc(Cl)cc1C,39.8,2.6,-0.8,18.6*,-1.2
O=c1oc(-c2ccc(O)c(O)c2)cc2cc(O)cc(O)c12,·,8.5,10.8,·,-141.8
COc1ccc(C=NNC(=S)N[C@H]2CC3CCC2C3)cc1 (stereo partly drawn),·,·,·,·,5.0
CCOC(=O)CCc1c(C)nc(SCCCn2c(=O)[nH]c3ccccc32)c(C#N)c1C,83.0*,0.3,-3.0,-2.1,-1.3
CCOC(=O)c1c(C)[nH]c(C(=O)OCC(=O)Nc2cc(C)ccc2OC)c1C,14.0,0.0,1.9,-1.9,1.4
COc1cccc(OCc2cc(C=Nn3cncn3)ccc2OC)c1,·,·,·,·,0.2
COc1ccc(NC(=O)CC2C(=O)N(c3ccc(Cl)cc3)C(=S)N2NC(=O)c2cccc(F)c2)cc1 (stereo not drawn),83.7*,3.1,-0.9,-4.2,0.8
O=C(NN=Cc1ccc[nH]1)c1ccc(COc2cccc3cccnc23)cc1,·,·,·,·,-3.5
CC(CC(=O)NC1CCCC1)=NNC(=O)Cc1csc(N)n1,·,·,·,·,4.1
C/C(C=NNC(=O)Cn1c(C)nc2ccccc21)=C\c1ccccc1,·,·,·,·,1.7
Fc1cccc(Oc2nc3ccccc3n3cccc23)c1,52.2,-1.3,-2.3,64.8*,-5.3
Cc1ccc(SCc2cc(=O)[nH]c(N3CCN(C)CC3)n2)cc1,-0.9,-0.4,-2.2,8.3,27.5*
O=C(c1cccc(F)c1)N1CCN(C(=O)c2cc(-c3ccc(Cl)cc3Cl)on2)CC1,74.4*,0.8,0.6,0.3,2.7
CN(C)c1ccc(/C=C/c2nc3ccccc3s2)cc1,81.1*,-7.2,-5.5,-3.3,-18.6
CCOC(=O)C1=C(N)OC2=C(C(=O)CC(C)(C)C2)C1C1CCCCC1 (stereo not drawn),96.0*,-0.8,-0.3,6.2,3.0
Cc1ccc(S(=O)(=O)N(CC(=O)Nc2ccc(Cl)c([N+](=O)[O-])c2)C2CCCCC2)cc1,73.3*,2.9,-2.3,5.4,1.5
Cc1ccc2[nH]c(=O)c(N3CCOCC3)c(-c3ccccc3)c2c1,76.3*,0.1,-1.6,8.2,-75.1
Cc1nc2ccccc2c(=O)n1/N=C/c1ccncc1,-9.6,0.7,1.4,18.4*,·
Cc1ccc(Cl)cc1N1CCN(C(=O)c2cc3c(=O)[nH]c4ccccc4c3n2C)CC1,93.5*,5.3,6.9,-3.1,0.7
COc1ccc2nc(NC(=O)CC3Oc4ccccc4NC3=O)sc2c1 (stereo not drawn),75.0*,1.1,-3.1,3.1,1.9
O=C(CCN1CCCCC1)c1ccccc1,-11.1,0.4,-2.8,4.5,1.9
C(=N\Nc1nc(-c2cccnc2)nc2ccccc12)/c1ccccc1,-5.8,4.6,1.2,2.4,·
Cc1nn(Cc2ccc(Cl)cc2)c(Cl)c1C=NNC(=O)c1cccnc1,·,·,·,·,-0.2
COC(=O)c1cc(NC(=O)c2c(Cl)nc3sccn23)cc(C(=O)OC)c1,76.0*,-0.9,19.2,-2.9,0.6
COc1ccc(OC)c(-c2cc(C(=O)NN=C(C)c3cccnc3)c3ccccc3n2)c1,·,·,·,·,4.0
SMILES,CHOP inhibitor,CHOP UPR activ,XBP1 UPR activ,CTSL1 counter,UCH37 inh
O=[N+]([O-])c1ccc(O)c(-c2nc(-c3ccccc3)c(-c3cccs3)[nH]2)c1,84.9*,7.1,9.0,4.0,7.5
Cc1c(C=NO)c2ccccn2c1C=O,·,·,·,·,3.1
CCCCn1c(N=Cc2c[nH]c3ccccc23)nc2ccccc21,·,·,·,·,6.8
COc1ccc(S(=O)(=O)N(CC(=O)NN=Cc2ccc(C(=O)O)cc2)Cc2ccccc2)cc1OC,·,·,·,·,6.1
CC(C)C(NS(=O)(=O)c1ccc2c(c1)oc(=O)n2C)C(=O)N1CCN(Cc2ccccc2)CC1 (stereo not drawn),4.9,1.4,-3.1,47.0*,2.6
Cc1cc(C)n(CCC(=O)NN=Cc2cccc([N+](=O)[O-])c2)n1,·,·,·,·,1.0
O=C(/C=C/c1ccccc1)c1cc(Br)ccc(=O)c1O,-15.8,0.1,1.1,-0.3,-5.4
Cc1cc(=O)[nH]c(NN=Cc2ccco2)n1,·,·,·,·,6.2
COc1cc(NS(=O)(=O)c2ccc(N/C=C(\C#N)c3nc4cc(Cl)ccc4o3)cc2)nc(OC)n1,91.8*,0.3,-1.2,7.9,1.7
CC(=O)c1ccc(-c2ccc(/C=C(/Sc3n[nH]c(C)n3)C(=O)O)o2)cc1,11.0,1.4,0.6,8.1,20.9*
Cc1cccc(C)c1NC(=O)CSc1nnc([C@H](C)NC(=O)OC(C)(C)C)o1,79.2*,-0.6,-1.6,1.4,2.0
CC(C)(C)c1ccc(C(=O)NNC(=S)NC(=O)c2cccnc2)cc1,·,6.2,8.8,2.2,6.4
NC(=S)NC1CCS(=O)(=O)C1 (stereo not drawn),15.7,-0.3,-4.0,24.5*,3.6
C/C(C=NNC(=O)Cn1cncn1)=C/c1ccc(C(C)C)cc1,·,·,·,·,23.3*
Br/C(C=NN1CCN(Cc2ccccc2)CC1)=C/c1ccccc1,·,·,·,·,1.9
COC(=O)CN1C(=S)N(c2ccc(Cl)cc2)C(=O)C1CC(=O)Nc1ccc(Cl)cc1 (stereo not drawn),91.3*,1.4,-6.0,-3.6,-3.6
CSCCC(NC(=O)C1CCC(C)CC1)C(=O)NCCN1CCOCC1 (stereo not drawn),2.6,-2.9,1.1,38.0*,2.5
COc1ccc(CCNC(=O)c2cnc3n(c2=O)CCS3)cc1OC,-6.8,-0.4,2.5,40.8*,1.7
O=C(CNc1cccc2ccccc12)NN=Cc1cccc(Oc2ccccc2)c1,·,·,·,·,-0.2
COC(=O)c1ccc(COC(=O)c2ccc(N(C)C)cc2)cc1,79.8*,1.9,-1.1,2.6,3.1
CC(C)c1ccc(C=NNC(=O)c2nnn(-c3nonc3N)c2CN2CCOCC2)cc1,·,·,·,·,4.6
CC1(C)SC(=S)N(NC(=O)Nc2cccc3ccccc23)C1N(O)C(=O)Nc1ccccc1 (stereo not drawn),100.4*,1.6,4.5,0.5,0.7
Cn1cc(C(=O)NN=Cc2ccc([N+](=O)[O-])cc2)c2ccccc21,·,·,·,·,6.7
CC(C)(C)c1ccc(C(=O)CSc2nc3ccccc3c(=O)[nH]2)cc1,74.5*,-1.1,-0.3,-1.6,-1.2
C#CCOCCOCCOCCNc1nc(N2CCN(C(=O)[C@H]([C@@H](C)CC)n3cc([C@@H](N)Cc4ccc(O)cc4)nn3)CC2)nc(N2CCN(C(=O)[C@H](Cc3cc4ccccc4[nH]3)n3cc([C@@H](N)CC(C)C)nn3)CC2)n1,·,-0.8,0.7,50.7*,·
SMILES,CHOP inhibitor,CHOP UPR activ,XBP1 UPR activ,CTSL1 counter,UCH37 inh
O=C(CSc1nnc(COc2ccc(Cl)cc2Cl)o1)Nc1ccccn1,·,-4.9,-3.3,1.7,-0.2
COc1ccc(Cl)cc1NC(=O)CN(C)C1CCCCC1,76.5*,-0.7,1.8,-1.2,1.5
Cc1ccc2c(CN3CCN(S(=O)(=O)/C=C/c4ccccc4)CC3)cc(=O)oc2c1,23.4,1.7,-2.5,-5.4,·
c1ccc(OCCOCCN2CCN(C(c3ccccc3)c3ccccc3)CC2)cc1,72.8*,2.4,1.9,-1.0,2.2
CC(=NNC(=O)c1ccc(C)s1)c1cccc(NC(=O)COc2ccc(Cl)cc2C)c1,·,·,·,·,-6.0
CC(=NNc1ccc(C(=O)O)cc1)c1ccc(Cl)s1,·,·,·,·,9.2
O=C(Nc1nnc(S(=O)(=O)N2CCCC2)s1)c1ccccc1Br,·,-0.8,-1.0,80.6*,-0.3
